# Experiments:
# [1] = target: Acetylcholinesterase (Electrophorus electricus, UniProt O42275); assay: Inhibition of electric eel AChE using […] as substrate incubated for 15 mins prior to substrate addition measured after 30 mins by Ellman's method
# [2] = Selectivity ratio of IC50 for equine serum BuChE to IC50 for electric eel AChE
# [3] = Selectivity ratio of IC50 for electric eel AChE to IC50 for equine serum BuChE
# [4] = target: Cholinesterase (Equus caballus, UniProt P81908); assay: Inhibition of equine serum BuChE using S-butyrylthiocholine chloride as substrate incubated for 15 mins prior to substrate addition measured after 30 mins by Ellman's method
# Sequence of Cholinesterase (P81908 whole entry): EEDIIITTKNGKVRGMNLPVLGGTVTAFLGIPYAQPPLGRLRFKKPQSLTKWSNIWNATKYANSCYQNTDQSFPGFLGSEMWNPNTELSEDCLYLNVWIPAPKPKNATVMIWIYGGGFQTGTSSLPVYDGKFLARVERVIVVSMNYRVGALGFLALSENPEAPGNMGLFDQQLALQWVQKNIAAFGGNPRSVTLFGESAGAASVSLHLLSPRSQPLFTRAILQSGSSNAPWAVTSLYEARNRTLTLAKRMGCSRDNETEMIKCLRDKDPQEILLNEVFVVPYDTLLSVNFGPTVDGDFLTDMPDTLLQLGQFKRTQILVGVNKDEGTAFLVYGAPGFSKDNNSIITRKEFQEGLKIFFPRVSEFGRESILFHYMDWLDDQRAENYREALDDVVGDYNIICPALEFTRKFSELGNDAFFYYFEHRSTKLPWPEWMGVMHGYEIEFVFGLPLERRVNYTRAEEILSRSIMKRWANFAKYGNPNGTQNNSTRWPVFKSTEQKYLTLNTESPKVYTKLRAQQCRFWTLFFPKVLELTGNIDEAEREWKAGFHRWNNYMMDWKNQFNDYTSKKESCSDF
# Outline: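 Modified Ellman method in 0.1 M sodium phosphate buffer, pH 8. Samples were dissolved in DMSO (1 mg/mL stock; 1% DMSO final). Equine serum BChE was preincubated with sample for 15 min at 25 °C. DTNB (10 mM stock) and S-butyrylthiocholine chloride were then added, and absorbance was read at 412 nm after 30 min. Triplicate, blank-corrected, % inhibition versus control.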
# [5] = target: Cholinesterase (Equus caballus) (UniProt P81908); assay: Selectivity ratio of Galanthamine IC50 to compound IC50 for equine BChE
# Sequence of Cholinesterase (Equus caballus) (P81908 whole entry): as above
# Sequence of Acetylcholinesterase (O42275 whole entry): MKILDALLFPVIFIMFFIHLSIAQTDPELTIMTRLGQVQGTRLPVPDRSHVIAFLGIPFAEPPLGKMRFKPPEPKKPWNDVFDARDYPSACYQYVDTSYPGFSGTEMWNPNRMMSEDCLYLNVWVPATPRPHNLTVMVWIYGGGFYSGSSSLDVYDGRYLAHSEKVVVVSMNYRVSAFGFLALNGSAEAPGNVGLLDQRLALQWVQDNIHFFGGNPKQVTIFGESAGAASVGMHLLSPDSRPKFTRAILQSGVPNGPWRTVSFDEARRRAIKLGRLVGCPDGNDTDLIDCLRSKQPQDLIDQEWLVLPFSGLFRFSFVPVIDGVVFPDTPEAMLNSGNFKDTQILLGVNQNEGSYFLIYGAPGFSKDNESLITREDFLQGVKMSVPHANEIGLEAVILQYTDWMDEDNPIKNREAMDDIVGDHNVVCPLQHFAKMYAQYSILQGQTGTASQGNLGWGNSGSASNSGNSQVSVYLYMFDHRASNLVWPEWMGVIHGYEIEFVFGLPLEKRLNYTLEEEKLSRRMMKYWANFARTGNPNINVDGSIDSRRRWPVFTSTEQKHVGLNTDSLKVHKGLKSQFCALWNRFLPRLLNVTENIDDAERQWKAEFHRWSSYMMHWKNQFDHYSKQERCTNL
compound,measurement,setting,value
O=C1NC2=C(CNC/C2=C\c2ccc(Br)cc2)C(c2ccc(Br)cc2)N1 (stereo not given),IC50,[1],15.9 µM
same,Ratio IC50,[2],0.39
same,Ratio IC50,[3],2.54
same,IC50,[4],6.22 µM
same,Ratio IC50,[5],2
S=C1NC2=C(CNC/C2=C\c2ccccc2Cl)C(c2ccccc2Cl)N1 (stereo not given),IC50,[1],32.4 µM
same,Ratio IC50,[2],0.09
same,Ratio IC50,[3],11.1
same,IC50,[4],2.91 µM
same,Ratio IC50,[5],2
Fc1ccccc1/C=C1\CNCC2=C1NC(=S)NC2c1ccccc1F (stereo not given),IC50,[1],40.4 µM
same,Ratio IC50,[2],0.16
same,Ratio IC50,[3],6.21
same,IC50,[4],6.5 µM
same,Ratio IC50,[5],2
COc1ccccc1/C=C1\CNCC2=C1NC(=S)NC2c1ccccc1OC (stereo not given),IC50,[1],0.8 µM
same,Ratio IC50,[2],1.47
same,Ratio IC50,[3],0.67
same,IC50,[4],1.18 µM
same,Ratio IC50,[5],16
O=C1NC2=C(CNC/C2=C\c2cccc([N+](=O)[O-])c2)C(c2cccc([N+](=O)[O-])c2)N1 (stereo not given),IC50,[1],28.3 µM
same,Ratio IC50,[2],0.37
same,Ratio IC50,[3],2.73
same,IC50,[4],10.3 µM
same,Ratio IC50,[5],2
O=C1NC2=C(CNC/C2=C\c2ccccc2)C(c2ccccc2)N1 (stereo not given),IC50,[1],68.7 µM
same,Ratio IC50,[2],0.04
same,Ratio IC50,[3],24
same,IC50,[4],2.86 µM
same,Ratio IC50,[5],2
Cc1ccccc1/C=C1\CNCC2=C1NC(=O)NC2c1ccccc1C (stereo not given),IC50,[1],40.4 µM
same,Ratio IC50,[2],0.13
same,Ratio IC50,[3],7.74
same,IC50,[4],5.22 µM
same,Ratio IC50,[5],2
Cc1ccccc1/C=C1\CNCC2=C1NC(=S)NC2c1ccccc1C (stereo not given),IC50,[1],39.7 µM
same,Ratio IC50,[2],0.08
same,Ratio IC50,[3],12.9
same,IC50,[4],3.07 µM
same,Ratio IC50,[5],2
O=C1NC2=C(CNC/C2=C\c2ccc(Cl)cc2)C(c2ccc(Cl)cc2)N1 (stereo not given),IC50,[1],36.8 µM
same,Ratio IC50,[2],0.45
same,Ratio IC50,[3],2.2
same,IC50,[4],16.7 µM
same,Ratio IC50,[5],2
O=C1NC2=C(CNC/C2=C\c2ccccc2Cl)C(c2ccccc2Cl)N1 (stereo not given),IC50,[1],24.1 µM
same,Ratio IC50,[2],0.1
same,Ratio IC50,[3],9.57
same,IC50,[4],2.51 µM
same,Ratio IC50,[5],2
O=C1NC2=C(CNC/C2=C\c2ccc(F)cc2)C(c2ccc(F)cc2)N1 (stereo not given),IC50,[1],44.2 µM
same,Ratio IC50,[2],0.43
same,Ratio IC50,[3],2.34
same,IC50,[4],18.9 µM
same,Ratio IC50,[5],2
Cc1ccc(/C=C2\CNCC3=C2NC(=S)NC3c2ccc(C)cc2)cc1 (stereo not given),IC50,[1],37.5 µM
same,Ratio IC50,[2],0.17
same,Ratio IC50,[3],5.95
same,IC50,[4],6.27 µM
same,Ratio IC50,[5],2
O=C1NC2=C(CNC/C2=C\c2cccc3ccccc23)C(c2cccc3ccccc23)N1 (stereo not given),IC50,[1],13.2 µM
same,Ratio IC50,[2],0.41
same,Ratio IC50,[3],2.44
same,IC50,[4],5.39 µM
same,Ratio IC50,[5],2
S=C1NC2=C(CNC/C2=C\c2ccc(Cl)cc2)C(c2ccc(Cl)cc2)N1 (stereo not given),IC50,[1],2.25 µM
same,Ratio IC50,[2],2.78
same,Ratio IC50,[3],0.35
same,IC50,[4],6.26 µM
same,Ratio IC50,[5],2
O=C1NC2=C(CNC/C2=C\c2ccccc2F)C(c2ccccc2F)N1 (stereo not given),IC50,[1],18.6 µM
same,Ratio IC50,[2],0.18
same,Ratio IC50,[3],5.61
same,IC50,[4],3.31 µM
same,Ratio IC50,[5],2
O=[N+]([O-])c1cccc(/C=C2\CNCC3=C2NC(=S)NC3c2cccc([N+](=O)[O-])c2)c1 (stereo not given),IC50,[1],34.3 µM
same,Ratio IC50,[2],0.24
same,Ratio IC50,[3],4.25
same,IC50,[4],8.09 µM
same,Ratio IC50,[5],2
O=C1NC2=C(CNC/C2=C\c2ccc(Cl)cc2Cl)C(c2ccc(Cl)cc2Cl)N1 (stereo not given),IC50,[1],29.9 µM
same,Ratio IC50,[2],0.79
same,Ratio IC50,[3],1.26
same,IC50,[4],23.5 µM
same,Ratio IC50,[5],2
Fc1ccc(/C=C2\CNCC3=C2NC(=S)NC3c2ccc(F)cc2)cc1 (stereo not given),IC50,[1],37.2 µM
same,Ratio IC50,[2],0.77
same,Ratio IC50,[3],1.29
same,IC50,[4],28.8 µM
same,Ratio IC50,[5],2
COc1ccccc1/C=C1\CNCC2=C1NC(=O)NC2c1ccccc1OC (stereo not given),IC50,[1],40.2 µM
same,Ratio IC50,[2],0.27
same,Ratio IC50,[3],3.75
same,IC50,[4],10.7 µM
same,Ratio IC50,[5],2
S=C1NC2=C(CNC/C2=C\c2ccc(Br)cc2)C(c2ccc(Br)cc2)N1 (stereo not given),IC50,[1],11.9 µM
same,Ratio IC50,[2],0.14
same,Ratio IC50,[3],7.2
same,IC50,[4],1.65 µM
same,Ratio IC50,[5],12
S=C1NC2=C(CNC/C2=C\c2ccccc2)C(c2ccccc2)N1 (stereo not given),IC50,[1],19.3 µM
same,Ratio IC50,[2],0.2
same,Ratio IC50,[3],5.09
same,IC50,[4],3.78 µM
same,Ratio IC50,[5],2
S=C1NC2=C(CNC/C2=C\c2cccc3ccccc23)C(c2cccc3ccccc23)N1 (stereo not given),IC50,[1],1.37 µM
same,Ratio IC50,[2],4.07
same,Ratio IC50,[3],0.25
same,IC50,[4],5.58 µM
same,Ratio IC50,[5],2
S=C1NC2=C(CNC/C2=C\c2ccc(Cl)cc2Cl)C(c2ccc(Cl)cc2Cl)N1 (stereo not given),IC50,[1],26.3 µM
same,Ratio IC50,[2],1.5
same,Ratio IC50,[3],0.67
same,IC50,[4],49.8 µM
same,Ratio IC50,[5],2
Cc1ccc(/C=C2\CNCC3=C2NC(=O)NC3c2ccc(C)cc2)cc1 (stereo not given),IC50,[1],46.5 µM
same,Ratio IC50,[2],0.15
same,Ratio IC50,[3],6.56
same,IC50,[4],7.09 µM
same,Ratio IC50,[5],2

# From ChEMBL document CHEMBL2385018, “Microwave assisted synthesis, cholinesterase enzymes inhibitory activities and molecular docking studies of new pyridopyrimidine derivatives” (Bioorg Med Chem, 2013)
